Counter-ions that a name gives are not always drawn. Active and inactive are the calls of the source. No cut-off for these calls is given here.
How the values were obtained:
[1] = GSH reactivity assessed as pseudo first order rate constant at 1 mM in presence of glutathione; format: physicochemical; settings: 1000 µM
[2] = molecular target: Botulinum neurotoxin type A (Clostridium botulinum) (UniProt P0DPI0); test: Irreversible inhibition of Clostridium botulinum BoNT/A light chain (1 to 425 residues) assessed as ratio of Kinact/Ki using SNAPtide flp6 as substrate inhibited for 1 hr by FRET assay
Sequence of Botulinum neurotoxin type A (Clostridium botulinum) (P0DPI0 2-448 limits assumed): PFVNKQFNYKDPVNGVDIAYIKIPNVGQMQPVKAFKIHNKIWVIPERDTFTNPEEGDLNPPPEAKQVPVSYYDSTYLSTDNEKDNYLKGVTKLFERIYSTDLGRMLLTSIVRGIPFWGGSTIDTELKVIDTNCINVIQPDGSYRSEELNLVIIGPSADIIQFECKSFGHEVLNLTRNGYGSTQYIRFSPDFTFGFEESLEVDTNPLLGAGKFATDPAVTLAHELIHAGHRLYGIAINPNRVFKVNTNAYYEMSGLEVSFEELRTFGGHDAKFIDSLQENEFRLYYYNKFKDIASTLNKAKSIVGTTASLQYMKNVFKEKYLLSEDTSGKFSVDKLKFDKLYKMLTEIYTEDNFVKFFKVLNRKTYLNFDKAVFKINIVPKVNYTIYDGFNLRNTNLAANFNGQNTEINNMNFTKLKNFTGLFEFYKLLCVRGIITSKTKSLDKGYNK

[3] = molecular target: Botulinum neurotoxin type A (Clostridium botulinum) (UniProt P0DPI0); test: Time dependent inhibition of Clostridium botulinum BoNT/A light chain (1 to 425 residues) using SNAPtide flp6 as substrate by FRET assay; settings: dose 100.0 µM, time hrs <=8
[4] = molecular target: T1, Interstitial collagenase (Homo sapiens, UniProt P03956); test: Inhibition of MMP-1 (unknown origin) at 25 uM using TQ3-GABA-Pro-Cha-Abu-Smc-His-Ala-Dab(6'-TAMRA)-Ala-Lys-NH2 as substrate bu fluorometric analysis
T1 sequence (P03956 whole entry): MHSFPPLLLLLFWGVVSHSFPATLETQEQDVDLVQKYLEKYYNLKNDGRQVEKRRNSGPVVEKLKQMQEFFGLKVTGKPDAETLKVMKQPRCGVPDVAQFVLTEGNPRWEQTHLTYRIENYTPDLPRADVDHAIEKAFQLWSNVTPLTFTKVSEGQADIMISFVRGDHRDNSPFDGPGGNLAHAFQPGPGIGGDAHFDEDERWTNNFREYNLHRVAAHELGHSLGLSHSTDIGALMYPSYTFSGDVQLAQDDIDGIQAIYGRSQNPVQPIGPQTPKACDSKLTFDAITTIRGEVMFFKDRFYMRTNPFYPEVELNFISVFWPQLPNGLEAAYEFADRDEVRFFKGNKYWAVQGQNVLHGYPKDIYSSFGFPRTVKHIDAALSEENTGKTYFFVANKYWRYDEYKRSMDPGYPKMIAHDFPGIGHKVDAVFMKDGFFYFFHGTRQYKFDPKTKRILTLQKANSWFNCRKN
Summary of the method: (§1)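 Residual activity of each MMP in the panel was measured in the presence of compound at 25 μM.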

[5] = molecular target: 72 kDa type IV collagenase (Homo sapiens, UniProt P08253); test: Inhibition of MMP-2 (unknown origin) at 25 uM using TQ3-GABA-Pro-Cha-Abu-Smc-His-Ala-Dab(6'-TAMRA)-Ala-Lys-NH2 as substrate bu fluorometric analysis; summary of the method: as §1
Sequence of 72 kDa type IV collagenase (P08253 whole entry): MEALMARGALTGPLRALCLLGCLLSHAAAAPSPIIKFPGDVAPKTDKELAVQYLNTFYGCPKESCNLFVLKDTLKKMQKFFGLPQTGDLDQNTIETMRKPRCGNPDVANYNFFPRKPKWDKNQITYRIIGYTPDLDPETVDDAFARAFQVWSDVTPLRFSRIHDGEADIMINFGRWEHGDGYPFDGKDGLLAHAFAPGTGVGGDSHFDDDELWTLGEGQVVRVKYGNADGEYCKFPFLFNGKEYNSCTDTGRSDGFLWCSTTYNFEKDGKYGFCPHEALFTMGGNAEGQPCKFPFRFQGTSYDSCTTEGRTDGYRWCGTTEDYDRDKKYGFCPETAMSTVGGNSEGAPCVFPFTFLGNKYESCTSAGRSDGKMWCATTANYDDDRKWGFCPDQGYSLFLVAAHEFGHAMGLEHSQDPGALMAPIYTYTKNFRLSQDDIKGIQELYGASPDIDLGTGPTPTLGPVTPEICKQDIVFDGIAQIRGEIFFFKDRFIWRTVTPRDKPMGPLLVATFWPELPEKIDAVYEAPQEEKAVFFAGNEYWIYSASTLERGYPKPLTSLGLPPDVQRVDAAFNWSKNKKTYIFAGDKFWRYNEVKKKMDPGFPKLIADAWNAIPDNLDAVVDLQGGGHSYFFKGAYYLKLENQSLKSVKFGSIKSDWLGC

[6] = molecular target: Stromelysin-1 (Homo sapiens, UniProt P08254); test: Inhibition of MMP-3 (unknown origin) at 25 uM using TQ3-GABA-Pro-Cha-Abu-Smc-His-Ala-Dab(6'-TAMRA)-Ala-Lys-NH2 as substrate bu fluorometric analysis; summary of the method: as §1
Sequence of Stromelysin-1 (P08254 whole entry): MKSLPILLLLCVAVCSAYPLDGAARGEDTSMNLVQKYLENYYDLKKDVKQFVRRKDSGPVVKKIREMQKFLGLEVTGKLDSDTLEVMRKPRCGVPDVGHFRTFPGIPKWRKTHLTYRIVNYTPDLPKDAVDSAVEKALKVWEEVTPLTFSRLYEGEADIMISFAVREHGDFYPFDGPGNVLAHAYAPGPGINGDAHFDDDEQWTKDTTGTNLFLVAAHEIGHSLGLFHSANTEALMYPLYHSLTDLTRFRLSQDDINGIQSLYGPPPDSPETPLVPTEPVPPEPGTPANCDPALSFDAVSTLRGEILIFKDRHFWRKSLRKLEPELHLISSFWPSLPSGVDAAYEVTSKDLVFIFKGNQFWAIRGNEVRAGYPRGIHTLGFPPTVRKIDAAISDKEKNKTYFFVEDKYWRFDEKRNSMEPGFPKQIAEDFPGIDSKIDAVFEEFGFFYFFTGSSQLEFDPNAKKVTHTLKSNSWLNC

[7] = molecular target: T2, Matrilysin (Homo sapiens, UniProt P09237); test: Inhibition of MMP-7 (unknown origin) at 25 uM using TQ3-GABA-Pro-Cha-Abu-Smc-His-Ala-Dab(6'-TAMRA)-Ala-Lys-NH2 as substrate bu fluorometric analysis; summary of the method: as §1
T2 sequence (P09237 whole entry): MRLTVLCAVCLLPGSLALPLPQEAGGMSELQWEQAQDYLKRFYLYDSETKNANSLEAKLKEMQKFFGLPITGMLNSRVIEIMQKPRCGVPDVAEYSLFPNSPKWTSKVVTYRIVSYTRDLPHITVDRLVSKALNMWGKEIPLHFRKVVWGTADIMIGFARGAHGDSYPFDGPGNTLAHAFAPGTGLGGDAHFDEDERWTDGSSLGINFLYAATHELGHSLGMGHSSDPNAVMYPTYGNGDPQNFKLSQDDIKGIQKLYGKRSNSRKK

[8] = molecular target: Neutrophil collagenase (Homo sapiens, UniProt P22894); test: Inhibition of MMP-8 (unknown origin) at 25 uM using TQ3-GABA-Pro-Cha-Abu-Smc-His-Ala-Dab(6'-TAMRA)-Ala-Lys-NH2 as substrate bu fluorometric analysis; summary of the method: as §1
Sequence of Neutrophil collagenase (P22894 whole entry): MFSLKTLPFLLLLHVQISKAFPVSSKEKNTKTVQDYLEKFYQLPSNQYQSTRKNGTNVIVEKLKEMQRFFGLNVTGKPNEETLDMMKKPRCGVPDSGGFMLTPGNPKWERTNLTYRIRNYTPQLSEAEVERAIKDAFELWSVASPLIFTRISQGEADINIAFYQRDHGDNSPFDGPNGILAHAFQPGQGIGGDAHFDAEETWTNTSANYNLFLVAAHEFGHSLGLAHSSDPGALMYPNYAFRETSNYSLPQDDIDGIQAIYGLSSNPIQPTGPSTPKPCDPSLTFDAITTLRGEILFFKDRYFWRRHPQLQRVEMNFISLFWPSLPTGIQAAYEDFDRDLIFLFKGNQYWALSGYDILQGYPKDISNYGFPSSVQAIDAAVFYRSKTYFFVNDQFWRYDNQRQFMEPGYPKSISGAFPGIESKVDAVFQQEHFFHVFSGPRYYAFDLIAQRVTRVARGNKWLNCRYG

[9] = molecular target: Macrophage metalloelastase (Homo sapiens, UniProt P39900); test: Inhibition of MMP-12 (unknown origin) at 25 uM using TQ3-GABA-Pro-Cha-Abu-Smc-His-Ala-Dab(6'-TAMRA)-Ala-Lys-NH2 as substrate bu fluorometric analysis; summary of the method: as §1
Sequence of Macrophage metalloelastase (P39900 whole entry): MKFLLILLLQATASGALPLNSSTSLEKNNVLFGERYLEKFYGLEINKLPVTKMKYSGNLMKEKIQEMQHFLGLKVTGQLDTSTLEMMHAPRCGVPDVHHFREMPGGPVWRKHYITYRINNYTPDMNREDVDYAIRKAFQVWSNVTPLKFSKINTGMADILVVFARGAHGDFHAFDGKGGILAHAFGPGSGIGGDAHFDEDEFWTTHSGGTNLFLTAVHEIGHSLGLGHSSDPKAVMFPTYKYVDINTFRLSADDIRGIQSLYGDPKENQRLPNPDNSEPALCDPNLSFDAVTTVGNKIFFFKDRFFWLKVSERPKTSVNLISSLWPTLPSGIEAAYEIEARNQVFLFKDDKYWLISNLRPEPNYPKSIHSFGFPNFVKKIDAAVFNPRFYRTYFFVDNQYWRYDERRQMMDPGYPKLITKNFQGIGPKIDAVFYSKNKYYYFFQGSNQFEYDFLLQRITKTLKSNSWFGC

[10] = molecular target: Collagenase 3 (Homo sapiens, UniProt P45452); test: Inhibition of MMP-13 (unknown origin) at 25 uM using TQ3-GABA-Pro-Cha-Abu-Smc-His-Ala-Dab(6'-TAMRA)-Ala-Lys-NH2 as substrate bu fluorometric analysis; summary of the method: as §1
[11] = molecular target: Matrix metalloproteinase-14 (Homo sapiens, UniProt P50281); test: Inhibition of MMP-14 (unknown origin) at 25 uM using TQ3-GABA-Pro-Cha-Abu-Smc-His-Ala-Dab(6'-TAMRA)-Ala-Lys-NH2 as substrate bu fluorometric analysis; summary of the method: as §1
[12] = molecular target: T3, Matrix metalloproteinase-19 (Homo sapiens, UniProt Q99542); test: Inhibition of MMP-19 (unknown origin) at 25 uM using TQ3-GABA-Pro-Cha-Abu-Smc-His-Ala-Dab(6'-TAMRA)-Ala-Lys-NH2 as substrate bu fluorometric analysis; summary of the method: as §1
T3 sequence (Q99542 whole entry): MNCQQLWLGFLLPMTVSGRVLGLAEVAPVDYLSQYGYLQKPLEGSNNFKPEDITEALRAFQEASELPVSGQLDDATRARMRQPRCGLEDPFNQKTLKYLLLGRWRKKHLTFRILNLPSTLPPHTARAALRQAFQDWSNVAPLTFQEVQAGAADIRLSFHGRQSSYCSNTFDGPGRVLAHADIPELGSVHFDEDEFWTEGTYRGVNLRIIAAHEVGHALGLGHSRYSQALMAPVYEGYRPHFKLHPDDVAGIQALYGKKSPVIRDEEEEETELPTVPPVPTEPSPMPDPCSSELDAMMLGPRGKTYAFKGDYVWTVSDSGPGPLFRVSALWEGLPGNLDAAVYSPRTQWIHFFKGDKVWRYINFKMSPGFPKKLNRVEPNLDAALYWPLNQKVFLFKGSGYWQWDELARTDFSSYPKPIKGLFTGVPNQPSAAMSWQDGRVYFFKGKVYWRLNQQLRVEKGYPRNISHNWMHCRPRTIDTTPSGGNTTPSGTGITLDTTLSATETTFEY

[13] = tested on: HEK293; test: Cytotoxicity against human HEK293 cells assessed as reduction in cell viability incubated for 24 hrs by MTT assay; format: cell-based; settings: for Activity: human, hek293, 24 h, time 24 hrs
Summary of the method: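 HEK293 cells were exposed to compound for 24 h before viability read-out. The paper reports n = 3, with error bars as SD.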

[14] = GSH reactivity assessed as half life at 1 mM in presence of glutathione; format: physicochemical

## COC(=O)/C=C/C(=O)OC [DIMETHYL FUMARATE]
[1]
  K: 0.0589 min⁻¹

## O=C(/C=C/c1ccc(Cl)cc1Cl)N(O)CCCCN1C(=O)C=CC1=O
[2]
  Ratio: 46.3 M⁻¹ s⁻¹

## C=CC(=O)NCCCCCN(O)C(=O)/C=C/c1ccc(Cl)cc1Cl
[3]
  TDI: inactive

## C=CC(=O)NCCN(O)C(=O)/C=C/c1ccc(Cl)cc1Cl
[3]
  TDI: inactive

## C=CC(=O)NCCCCCCN(O)C(=O)/C=C/c1ccc(Cl)cc1Cl
[3]
  TDI: inactive

## C#CCN(O)C(=O)/C=C/c1ccc(Cl)cc1Cl
[3]
  TDI: inactive

## O=C(NCCCN(O)C(=O)/C=C/c1ccc(Cl)cc1Cl)C(F)Cl (stereo not drawn)
[3]
  TDI: inactive

## C#CCCCN(O)C(=O)/C=C/c1ccc(Cl)cc1Cl
[3]
  TDI: inactive

## O=C(NCCN(O)C(=O)/C=C/c1ccc(Cl)cc1Cl)Oc1ccccc1
[3]
  TDI: inactive

## C=CC(=O)NCCCN(O)C(=O)/C=C/c1ccc(Cl)cc1Cl
[3]
  TDI: inactive

## C#CCCN(O)C(=O)/C=C/c1ccc(Cl)cc1Cl
[3]
  TDI: inactive

## O=C(/C=C/C(F)F)NCCCN(O)C(=O)/C=C/c1ccc(Cl)cc1Cl
[3]
  TDI: inactive

## O=C(CI)NCCCN(O)C(=O)/C=C/c1ccc(Cl)cc1Cl
[1]
  K: 0.0611 min⁻¹
[4]
  inhibition (INH): Not Active
[5]
  inhibition (INH): Not Active
[6]
  inhibition (INH): Not Active
[7]
  inhibition (INH): Not Active
[8]
  inhibition (INH): Not Active
[9]
  inhibition (INH): Not Active
[10]
  inhibition (INH): Not Active
[11]
  inhibition (INH): Not Active
[12]
  inhibition (INH): Not Active

## O=C(/C=C/c1ccc(Cl)cc1Cl)N(O)CCCN1C(=O)C=CC1=O
[1]
  K: 0.0023 min⁻¹
[4]
  inhibition (INH): Active
[5]
  inhibition (INH): Active
[6]
  inhibition (INH): Active
[7]
  inhibition (INH): Active
[8]
  inhibition (INH): Active
[9]
  inhibition (INH): Active
[10]
  inhibition (INH): Active
[11]
  inhibition (INH): Active
[12]
  inhibition (INH): Active

## N#CC1(NC(=O)CCCN(O)C(=O)/C=C/c2ccc(Cl)cc2Cl)CC1
[3]
  TDI: inactive

## O=C(/C=C/c1ccc(Cl)cc1Cl)N(O)CCCN1C(=O)CCC1=O
[3]
  inhibition: inactive
[13]
  Activity: Non-Toxic

## O=C(/C=C/c1ccc(Cl)cc1Cl)NCCCNC(=O)CI
[3]
  TDI: Active
[13]
  Activity: Toxic

## O=C(CBr)NCCCCN(O)C(=O)/C=C/c1ccc(Cl)cc1Cl
[3]
  TDI: inactive

## O=C(/C=C/C(F)F)NCCCCN(O)C(=O)/C=C/c1ccc(Cl)cc1Cl
[3]
  TDI: inactive

## O=C(CCl)NCCCCN(O)C(=O)/C=C/c1ccc(Cl)cc1Cl
[3]
  TDI: inactive

## O=C(NCCCN(O)C(=O)/C=C/c1ccc(Cl)cc1Cl)Oc1ccccc1
[3]
  TDI: inactive

## O=C(NCCN(O)C(=O)/C=C/c1ccc(Cl)cc1Cl)C(F)Cl (stereo not drawn)
[3]
  TDI: inactive

## O=C(CCl)NCCCN(O)C(=O)/C=C/c1ccc(Cl)cc1Cl
[3]
  TDI: inactive

## O=C(/C=C/c1ccc(Cl)cc1Cl)N(O)CCCCCCC1CO1 (stereo not drawn)
[3]
  TDI: inactive

## O=C(/C=C/c1ccc(Cl)cc1Cl)NCCCCCC1CO1 (stereo not drawn)
[3]
  TDI: inactive

## O=C(/C=C/c1ccc(Cl)cc1Cl)N(O)CCCCCC1CO1 (stereo not drawn)
[1]
  K: 0.0012 min⁻¹
[4]
  inhibition (INH): Not Active
[5]
  inhibition (INH): Not Active
[6]
  inhibition (INH): Not Active
[7]
  inhibition (INH): Not Active
[8]
  inhibition (INH): Not Active
[9]
  inhibition (INH): Not Active
[10]
  inhibition (INH): Not Active
[11]
  inhibition (INH): Not Active
[12]
  inhibition (INH): Not Active

## CS(=O)(=O)SCCCCCCN(O)C(=O)/C=C/c1ccc(Cl)cc1Cl
[2]
  Ratio: 514 M⁻¹ s⁻¹
[14]
  half-life at 1000 µM: < 5 min

## C#CCCCCN(O)C(=O)/C=C/c1ccc(Cl)cc1Cl
[3]
  TDI: inactive

## O=C(CBr)NCCCN(O)C(=O)/C=C/c1ccc(Cl)cc1Cl
[3]
  TDI: inactive

## C=CC(=O)NCCCCN(O)C(=O)/C=C/c1ccc(Cl)cc1Cl
[3]
  TDI: inactive

## O=C(/C=C/c1ccc(Cl)cc1Cl)N(O)CCCCC1CO1 (stereo not drawn)
[3]
  TDI: inactive

## C=C(F)C(=O)NCCN(O)C(=O)/C=C/c1ccc(Cl)cc1Cl
[3]
  TDI: inactive

## C=C(F)C(=O)NCCCCN(O)C(=O)/C=C/c1ccc(Cl)cc1Cl
[3]
  TDI: inactive

## O=C(/C=C/C(F)F)NCCN(O)C(=O)/C=C/c1ccc(Cl)cc1Cl
[3]
  TDI: inactive

## O=C(CI)NCCCCN(O)C(=O)/C=C/c1ccc(Cl)cc1Cl
[2]
  Ratio: 12.4 M⁻¹ s⁻¹

## O=C(CBr)NCCN(O)C(=O)/C=C/c1ccc(Cl)cc1Cl
[3]
  TDI: inactive

## CC(=O)NCCCN(O)C(=O)/C=C/c1ccc(Cl)cc1Cl
[3]
  TDI: inactive
[13]
  Activity: Non-Toxic

## O=C(CCl)NCCN(O)C(=O)/C=C/c1ccc(Cl)cc1Cl
[3]
  TDI: inactive

## C=C(F)C(=O)NCCCN(O)C(=O)/C=C/c1ccc(Cl)cc1Cl
[3]
  TDI: inactive

## O=C(NCCCCN(O)C(=O)/C=C/c1ccc(Cl)cc1Cl)C(F)Cl (stereo not drawn)
[3]
  TDI: inactive

## O=C(/C=C/c1ccc(Cl)cc1Cl)NCCCN1C(=O)C=CC1=O
[3]
  TDI: Active
[13]; Homo sapiens, HEK293, 24 h
  IC50: 6 µM

— ChEMBL document CHEMBL4732040, “Irreversible inhibition of BoNT/A protease: proximity-driven reactivity contingent upon a bifunctional approach” (RSC Med Chem, 2021)
